# SMARCA2 activ: increases SMARCA2 function in MMTV reporter cells; MG213 cells, MMTV-luciferase reporter, dexamethasone, overnight; activation, % at 9.1 µM; 370,000 compounds, 1% hits; AID 652017; in the data active = activation above about 7.8%;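 also: 0% = vehicle wells and 100% = reference activator wells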
# SR-BI uptake up: SR-BI HDL lipid transfer activation | activation, % at 12.5 µM | AID 504775 | 320,000 compounds, 0.096% hits | CHO ldlA[mSR-BI] cells, DiI-HDL uptake fluorescence, 3 h; 100 = double the neutral-control signal;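 active = mean replicate activation of at least 60% and every replicate at or above 60%; inconclusive = mean or all-replicate condition met, but not both; inactive = mean below 60% and not all replicates reaching 60%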;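 also: 0% = median plate neutral-control signal and 100% = twice that signal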
#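 Material: SR-BI-overexpressing, LDLR-lacking CHO cells | Dosing: Single compound concentration, delivered by pin transfer | Probe or stimulus: Labelled HDL, 10 µg/mL | Signal: Bottom-read cell fluorescence after medium removal, ex 550/em 595 nm | Schedule: 3 h, 37 °C | Evaluation: HDL uptake via cellular fluorescence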
# Vif imaging: blocks HIV Vif function. 340,000 compounds, 0.35% hits. HEK293T cells, Vif self-association by quenched fluorescence, imaging, 24 h. inhibition, % at 7.49 µM. AID 602346; in the data active = inhibition above about 50%, passing the limit was not always enough; inconclusive = no clear call, values can overlap the other calls; inactive = below about 31%
# SR-BI HDL uptake: blocks mouse SR-BI lipid uptake from DiI-HDL. Q61009. ldlA[mSR-BI] CHO cells, DiI-HDL uptake fluorescence, 3 h. inhibition, % at 12.5 µM. 320,000 compounds, 0.96% hits;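 active = mean replicate inhibition of at least 70% and a set share of replicates each scoring 70 or more; inconclusive = meets just one of the two criteria; inactive = fails both criteria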;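 also: 0% = median of neutral control wells and 100% = median of positive control wells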
# Target sequence (Q61009 whole entry, looked up): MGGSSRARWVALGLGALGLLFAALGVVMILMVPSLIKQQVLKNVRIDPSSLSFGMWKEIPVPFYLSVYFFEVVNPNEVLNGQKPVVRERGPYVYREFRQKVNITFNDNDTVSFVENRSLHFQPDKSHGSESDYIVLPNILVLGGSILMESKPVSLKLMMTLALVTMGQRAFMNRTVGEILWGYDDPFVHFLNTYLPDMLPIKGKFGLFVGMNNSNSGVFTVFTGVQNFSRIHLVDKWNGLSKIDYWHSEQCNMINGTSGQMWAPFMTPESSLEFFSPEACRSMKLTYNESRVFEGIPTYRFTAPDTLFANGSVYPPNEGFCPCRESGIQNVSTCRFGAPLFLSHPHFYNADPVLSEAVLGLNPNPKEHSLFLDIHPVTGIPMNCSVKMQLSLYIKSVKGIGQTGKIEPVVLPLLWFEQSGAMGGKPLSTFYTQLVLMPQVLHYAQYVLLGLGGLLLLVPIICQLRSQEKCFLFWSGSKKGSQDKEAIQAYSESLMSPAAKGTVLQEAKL
# H9c2 TAG inh: reduces triacylglycerol accumulation in H9c2 cells; inhibition, % at 12.5 µM; Nile Red lipid (TAG) fluorescence; cells loaded with 200 µM oleic acid; 230,000 compounds, 0.66% hits; AID 651582;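 active = pattern-corrected inhibition of lipid staining of at least 50% with the nuclear-stain viability signal not falling by more than 50%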;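 also: 0% = DMSO wells and 100% = triacsin C control wells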
# * = called active by the depositor; ? = inconclusive; . = no result shown. In the library only some 2.5% were active in any assay of this set; here they are far more common.
SMILES,SMARCA2 activ,SR-BI uptake up,Vif imaging,SR-BI HDL uptake,H9c2 TAG inh
Cc1cc2cc3c(cc2nc1SCC(=O)OC(C)C)OCO3,-5.7,-78.2,.,78.2*,-2.4
COc1ccc(N2CC(O)=C(c3nc(-c4ccc(Cl)cc4)cs3)C2=N)cc1,-5.0,-44.5,7.4,44.5,-20.3
COC(=O)c1cc2c(c3c4cc(F)ccc4n(S(=O)(=O)c4ccc(C)cc4)c13)C(=O)N(C)C2,1.9,.,.,.,.
OCC[C@H]1C[C@@H](O)[C@H](O)[C@]2(Cc3ccccc3CO2)O1,-0.8,9.4,-2.8,-9.4,-17.9
C[C@H]1CCCN1c1ccc2c(c1)OCCCN(C1CC1)S2(=O)=O,-1.4,.,.,.,.
COc1ccc(/C=C/C(O)=C(\C#N)c2nnc(N3CCOCC3)n2-c2ccccc2)cc1OC,-0.6,-75.4,6.2,75.5*,12.0
C#CCOCCOCCOCCNc1nc(N2CCN(C(=O)CCCCCCCCCCNC(=O)Cn3cc(CCCCCN)nn3)CC2)nc(N2CCN(C(=O)CCCCCCCCCCNC(=O)[C@H]([C@@H](C)CC)n3cc(CCCCN=C(N)N)nn3)CC2)n1,.,-84.3,104.3*,84.3*,-2.9
C[C@H](O)[C@@H]1CN2CCc3ccc(-c4ccc5c(c4)OCO5)cc3[C@@H]2C[C@@H]1N(C)Cc1ccccc1,-0.5,.,.,.,.
Cc1ccc(NC(=O)CN2C(=O)N/C(=C/c3ccc(C)o3)C2=O)cc1,1.8,11.7,4.6,-11.7,.
c1ccc(-c2ccccc2C2Cc3nnccc3CN2)cc1 (stereo unspecified),-0.6,.,.,.,.
COc1ccc(C)c2sc(=NC(=O)c3ccccc3)n(C)c12,1.0,-74.1,23.2,74.1*,-9.8
O=C(/C=C/c1ccc(OCc2ccccc2)c(OCc2ccccc2)c1)c1cccnc1,-2.0,-83.7,-7.4,83.7*,.
CCOC(=O)N1CCN(S(=O)(=O)c2ccc(C(=O)N(CCN(C)C)c3nc4ccc(Cl)cc4s3)cc2)CC1,2.9,15.3,16.1,-15.3,14.3
O=c1cc(Cn2ccnc2)c2cc(O)ccc2o1,1.7,-77.9,-2.3,77.9*,.
CC1(C)Cc2c(c(N3CCCC3)nc3sc(C(=O)Nc4ccccc4)c(N)c23)CO1,3.0,-76.3,4.6,76.3*,.
O=S(=O)(c1ccc(Cl)cc1)c1snnc1-c1ccccc1,-6.6,0.3,93.7*,-0.3,12.4
Cc1cc(=O)[nH]c(N/N=C/c2c(C)nn(-c3ccccc3)c2Cl)n1,-3.1,.,-11.9,.,14.8
O=C(NC(=S)NNC(=O)c1ccccc1O)c1ccc([N+](=O)[O-])cc1,0.4,-105.8,-1.8,105.8*,.
O=C(NC1CCCC1)[C@@H]1CCCN1C(=O)[C@@H](NC(=O)N1CCOCC1)c1ccccc1,-0.1,.,.,.,.
Nc1[nH]c(C(=O)c2ccccc2)c(-c2ccc(Cl)cc2)c1C(=O)c1c[nH]c2ccccc12,0.2,.,.,.,.
COCCCn1c(=O)/c(=C\c2ccc(OC(F)F)c(OC)c2)s/c1=C(/C#N)C(N)=O,4.1,.,10.6,.,14.2
O=C(NCc1ccccc1Cl)c1csc(COCCO)n1,-0.2,.,1.9,.,7.1
Cc1ccccc1Nc1c(C)c(C)nc2ncnn12,-2.8,4.4,142.7*,-4.4,-29.9
CSC1=Nc2ccccc2N=C(N2CCCC2)C1,-0.3,.,.,.,.
CCCCn1nc(NC(=O)c2cccs2)c2cc3cc(OC)ccc3nc21,1.6,-82.0,-6.9,82.0*,5.1
COc1cc(Cl)c(C)cc1NC(=O)CNC(=O)Cn1cnc2ccccc2c1=O,-0.6,-85.0,-3.4,85.0*,.
COC(=O)C12C=C3CC(c4ccc(C(F)(F)F)cc4)=C3C(=O)N1Cc1[nH]c3ccccc3c1C2 (stereo unspecified),0.8,.,.,.,.
N/C(=N\N=C\c1ccco1)SC1CC(=O)N(c2ccc(C(=O)O)cc2)C1=O (stereo unspecified),1.5,60.1*,8.6,-60.1,15.2
CC(C)NC(=O)c1cc2c(-c3ccc(Cl)cc3)nn(C)c2s1,-1.2,-45.9,-2.9,45.9,30.3

# High-throughput results as filed in PubChem.
